# Measurements: ChEMBL document CHEMBL4699498 (J Med Chem, 2020)
# Active and inactive are the calls of the source. The calls are words filed in the database; no cut-off is given here.
# Experiments:
# SW-620 = assay: Antiproliferation activity against human SW620 assessed as cell growth inhibition incubated for 7 days by CCK-8 assay; type: functional, cell-based; conditions: time 7.0 day
# In short: (§1)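 Cells were sub-cultured at least twice and seeded for 24 h before dosing. Compounds came from 10 mM DMSO stocks, given as 10 points of 3-fold serial dilution starting at 10-20 μM. Incubation was about 7 days (Capan-1 13 days) at 37 °C, 5% CO2. Read-out was CCK-8 absorbance at 450 nm, as % growth versus DMSO wells (duplicate wells). IC50 was fitted by nonlinear regression; three independent experiments.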
# [1] = biological target: T1, Protein cereblon/Poly [ADP-ribose] polymerase 1 (Homo sapiens, UniProt P09874+Q96SW2); assay: Protac activity at CRBN/PARP1 in human LNCaP cells assessed as induction of PARP1 degradation measured after 24 hrs by Western blot analysis; type: cell-based
# In short: (§2)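 Concentration-response over a wide range, 24 h exposure; PARP1 quantified by western blot and normalized to β-tubulin density; DC50 derived from two biologically independent experiments.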
# Target sequence in this assay (P09874 whole entry): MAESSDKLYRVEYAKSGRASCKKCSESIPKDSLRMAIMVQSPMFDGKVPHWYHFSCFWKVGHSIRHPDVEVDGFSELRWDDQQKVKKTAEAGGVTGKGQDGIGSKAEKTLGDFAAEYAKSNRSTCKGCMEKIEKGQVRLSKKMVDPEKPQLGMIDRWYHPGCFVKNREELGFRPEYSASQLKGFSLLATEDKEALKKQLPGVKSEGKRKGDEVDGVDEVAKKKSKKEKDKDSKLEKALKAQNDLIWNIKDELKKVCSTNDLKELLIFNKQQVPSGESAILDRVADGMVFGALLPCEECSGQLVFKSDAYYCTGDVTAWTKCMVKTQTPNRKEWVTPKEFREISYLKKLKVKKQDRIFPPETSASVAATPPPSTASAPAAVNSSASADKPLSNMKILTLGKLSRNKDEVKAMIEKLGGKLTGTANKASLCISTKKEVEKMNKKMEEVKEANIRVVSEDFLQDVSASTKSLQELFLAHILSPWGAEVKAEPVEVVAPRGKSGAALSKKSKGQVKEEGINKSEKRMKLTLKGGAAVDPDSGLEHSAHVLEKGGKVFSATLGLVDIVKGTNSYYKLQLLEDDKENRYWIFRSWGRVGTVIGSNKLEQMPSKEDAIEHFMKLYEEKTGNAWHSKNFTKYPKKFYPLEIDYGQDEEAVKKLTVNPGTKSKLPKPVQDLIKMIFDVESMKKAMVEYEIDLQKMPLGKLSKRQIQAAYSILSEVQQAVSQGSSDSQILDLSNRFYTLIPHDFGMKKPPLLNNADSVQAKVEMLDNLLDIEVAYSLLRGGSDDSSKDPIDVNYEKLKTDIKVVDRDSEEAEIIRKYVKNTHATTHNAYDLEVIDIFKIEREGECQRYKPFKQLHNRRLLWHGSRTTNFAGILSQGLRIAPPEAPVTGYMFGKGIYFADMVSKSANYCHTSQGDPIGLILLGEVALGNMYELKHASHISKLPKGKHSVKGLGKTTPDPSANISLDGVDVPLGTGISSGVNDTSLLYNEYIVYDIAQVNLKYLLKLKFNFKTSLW
# Target sequence in this assay (Q96SW2 whole entry): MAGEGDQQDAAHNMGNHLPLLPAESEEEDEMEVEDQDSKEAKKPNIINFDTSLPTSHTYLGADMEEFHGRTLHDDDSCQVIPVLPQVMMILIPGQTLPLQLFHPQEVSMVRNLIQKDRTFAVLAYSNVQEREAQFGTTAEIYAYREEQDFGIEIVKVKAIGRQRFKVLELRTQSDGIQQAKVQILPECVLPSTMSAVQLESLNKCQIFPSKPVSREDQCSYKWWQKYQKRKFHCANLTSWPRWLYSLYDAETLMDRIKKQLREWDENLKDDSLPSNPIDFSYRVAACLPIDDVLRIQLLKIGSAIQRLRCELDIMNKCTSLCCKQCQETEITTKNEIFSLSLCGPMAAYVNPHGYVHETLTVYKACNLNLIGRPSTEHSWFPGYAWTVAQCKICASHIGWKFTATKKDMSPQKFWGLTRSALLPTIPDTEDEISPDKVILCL
# [2] = biological target: T1, Protein cereblon/Poly [ADP-ribose] polymerase 1; assay: Protac activity at CRBN/PARP1 in human HCC1937 cells assessed as induction of PARP1 degradation measured after 24 hrs by Western blot analysis; type: cell-based
# In short: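 The cell line was treated 24 h across a concentration range. PARP1 was measured by western blot against β-tubulin. DC50 is the average of two biologically independent experiments.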
# Target sequence in this assay (P09874 whole entry): as the sequence (P09874 whole entry) above
# Target sequence in this assay (Q96SW2 whole entry): as the sequence (Q96SW2 whole entry) above
# CAPAN-1 = assay: Potentiation of cisplatin induced antitumor activity against CAPAN-1 cells xenografted in Balb/c mouse at 50 mg/kg, ip qd administered for 5 days measured on day 16; type: functional, organism-based; conditions: time 16.0 day
# In short: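 Male BALB/c nude mice carried Capan-1 xenografts (5×10^6 cells s.c.), randomized at ~150 mm³ (6 per group). Treatment was 25 or 50 mg/kg intraperitoneally or 100 mg/kg by oral gavage, once daily on days 0-4. Cisplatin 6 mg/kg in saline was given intraperitoneally on day 2, 45 min after the partner drug. Tumor volume and body weight were measured 2-3 times weekly.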
# [3] = biological target: T1, Protein cereblon/Poly [ADP-ribose] polymerase 1; assay: Protac activity at CRBN/PARP1 in human MDA-MB-436 cells assessed as induction of PARP1 degradation at 10 nM incubated for 24 hrs by Western blot analysis relative to control; type: cell-based
# In short: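 MDA-MB-436 cells (RPMI-1640, 10% FBS) seeded 24 h, then exposed to compound at 1, 10, 100 and 1000 nM for 24 h. Lysates in RIPA with protease inhibitors, 20-30 µg protein by SDS-PAGE, PARP1 immunoblot with β-tubulin loading control; PARP1/β-tubulin ratio normalized to DMSO control set at 100.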
# Target sequence in this assay (P09874 2-1014 limits assumed): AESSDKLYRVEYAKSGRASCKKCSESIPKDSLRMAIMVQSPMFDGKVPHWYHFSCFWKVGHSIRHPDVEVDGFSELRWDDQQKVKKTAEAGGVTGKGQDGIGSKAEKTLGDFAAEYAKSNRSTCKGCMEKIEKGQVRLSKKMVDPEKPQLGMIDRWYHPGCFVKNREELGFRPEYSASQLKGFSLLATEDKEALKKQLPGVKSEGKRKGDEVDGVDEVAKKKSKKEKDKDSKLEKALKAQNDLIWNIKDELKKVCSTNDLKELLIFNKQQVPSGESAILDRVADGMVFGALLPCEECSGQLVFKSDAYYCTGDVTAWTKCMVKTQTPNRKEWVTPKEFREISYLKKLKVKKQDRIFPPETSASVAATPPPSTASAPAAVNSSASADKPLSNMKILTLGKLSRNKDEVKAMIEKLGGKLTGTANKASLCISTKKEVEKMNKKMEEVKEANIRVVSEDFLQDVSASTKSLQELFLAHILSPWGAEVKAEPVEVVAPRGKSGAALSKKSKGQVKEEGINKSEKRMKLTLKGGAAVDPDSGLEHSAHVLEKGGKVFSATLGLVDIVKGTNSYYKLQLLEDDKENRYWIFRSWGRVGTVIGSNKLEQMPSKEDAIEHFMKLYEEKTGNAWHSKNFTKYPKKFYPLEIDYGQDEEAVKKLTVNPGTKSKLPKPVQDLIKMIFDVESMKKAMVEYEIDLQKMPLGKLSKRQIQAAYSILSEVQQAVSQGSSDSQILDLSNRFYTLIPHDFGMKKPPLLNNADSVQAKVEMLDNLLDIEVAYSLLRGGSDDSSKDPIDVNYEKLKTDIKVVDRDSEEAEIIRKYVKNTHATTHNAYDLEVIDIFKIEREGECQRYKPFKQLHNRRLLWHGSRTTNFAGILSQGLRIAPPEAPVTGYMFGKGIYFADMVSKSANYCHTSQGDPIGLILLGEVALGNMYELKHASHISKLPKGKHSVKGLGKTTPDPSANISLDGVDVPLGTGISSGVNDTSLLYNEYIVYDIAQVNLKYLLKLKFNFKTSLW
# Target sequence in this assay (Q96SW2 whole entry partner): as the sequence (Q96SW2 whole entry) above
# [4] = biological target: T1, Protein cereblon/Poly [ADP-ribose] polymerase 1; assay: Protac activity at CRBN/PARP1 in human MDA-MB-231 cells assessed as induction of PARP1 degradation measured after 24 hrs by Western blot analysis; type: cell-based; in short: as §2
# Target sequence in this assay (P09874 whole entry): as the sequence (P09874 whole entry) above
# Target sequence in this assay (Q96SW2 whole entry): as the sequence (Q96SW2 whole entry) above
# HCC1937 = assay: Antiproliferation activity against human HCC1937 assessed as cell growth inhibition incubated for 7 days by CCK-8 assay; type: functional, cell-based; conditions: time 7.0 day; in short: as §1
# [5] = biological target: T1, Protein cereblon/Poly [ADP-ribose] polymerase 1; assay: Protac activity at CRBN/PARP1 in human CAPAN-1 cells assessed as induction of PARP1 degradation incubated for 24 hrs by Western blot analysis; type: cell-based
# In short: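 Capan-1 cells were treated 24 h (1-1000 nM, or a wider dose range for DC50). Lysis was in RIPA buffer with protease inhibitors, and 20-30 μg protein was blotted. PARP1 was normalized to β-tubulin and to DMSO control, quantified by densitometry. DC50 came from two independent experiments.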
# Target sequence in this assay (P09874 whole entry): as the sequence (P09874 whole entry) above
# Target sequence in this assay (Q96SW2 whole entry): as the sequence (Q96SW2 whole entry) above
# [6] = biological target: T1, Protein cereblon/Poly [ADP-ribose] polymerase 1; assay: Protac activity at CRBN/PARP1 in human 22Rv1 cells assessed as induction of PARP1 degradation at 30 nM incubated for 1 to 24 hrs by Western blot analysis; type: cell-based; conditions: time hrs 1-24
# Target sequence in this assay (P09874 2-1014 limits assumed): as the sequence (P09874 2-1014 limits assumed) above
# Target sequence in this assay (Q96SW2 whole entry partner): as the sequence (Q96SW2 whole entry) above
# [7] = biological target: T1, Protein cereblon/Poly [ADP-ribose] polymerase 1; assay: Protac activity at CRBN/PARP1 in human SW-620 cells assessed as induction of PARP1 degradation at 30 nM incubated for 24 hrs in presence of proteasome inhibitor carfilzomib by Western blot analysis; type: cell-based
# Target sequence in this assay (P09874 2-1014 limits assumed): as the sequence (P09874 2-1014 limits assumed) above
# Target sequence in this assay (Q96SW2 whole entry partner): as the sequence (Q96SW2 whole entry) above
# [8] = Cmax in ICR mouse at 25 mg/kg, ip by LC-tandem mass spectrometry analysis; type: ADME, organism-based; set-up: route intraperitoneal, dose 25 mg/kg; conditions: in vivo
# In short: (§3)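 Female ICR mice (20-23 g, 6-7 weeks old, n = 3) received a single 25 mg/kg intraperitoneal dose formulated in 5% DMSO/15% Solutol HS15/80% D5W. Plasma was sampled at 0.5, 1, 2, 4, 6, 8 and 24 h and protein-precipitated with methanol. Compound was quantified by LC-MS/MS against a standard curve.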
# [9] = biological target: T1, Protein cereblon/Poly [ADP-ribose] polymerase 1; assay: Protac activity at CRBN/PARP1 in human SW-620 cells assessed as induction of PARP1 degradation incubated for 24 hrs by Western blot analysis; type: cell-based; in short: as §2
# Target sequence in this assay (P09874 whole entry): as the sequence (P09874 whole entry) above
# Target sequence in this assay (Q96SW2 whole entry): as the sequence (Q96SW2 whole entry) above
# [10] = biological target: T1, Protein cereblon/Poly [ADP-ribose] polymerase 1; assay: Protac activity at CRBN/PARP1 in human MDA-MB-436 cells assessed as induction of PARP1 degradation at 30 nM incubated for 24 hrs in presence of 0.1 to 1 uM CRBN ligand pomalidomide by Western blot analysis
# Target sequence in this assay (P09874 2-1014 limits assumed): as the sequence (P09874 2-1014 limits assumed) above
# Target sequence in this assay (Q96SW2 whole entry partner): as the sequence (Q96SW2 whole entry) above
# L02 = assay: Cytotoxicity against human L02 cells assessed as reduction in cell viability incubated for 120 hrs by CCK-8 assay; type: cell-based; conditions: l02, 120 h
# MDA-MB-231 = assay: Antiproliferation activity against human MDA-MB-231 assessed as cell growth inhibition incubated for 7 days by CCK-8 assay; type: functional, cell-based; conditions: time 7.0 day; in short: as §1
# [11] = biological target: T1, Protein cereblon/Poly [ADP-ribose] polymerase 1; assay: Protac activity at CRBN/PARP1 in human MDA-MB-436 cells assessed as PARP1 protein degradation at 1 to 10 nM incubated for 24 hrs by western blot analysis; type: cell-based; conditions: dose nM 1-10, time 24.0 hrs
# Target sequence in this assay (P09874 2-1014 limits assumed): as the sequence (P09874 2-1014 limits assumed) above
# Target sequence in this assay (Q96SW2 whole entry partner): as the sequence (Q96SW2 whole entry) above
# [12] = Acute toxicity in Balb/c mouse assessed as lethality at 25 to 50 mg/kg, ip administered 5 times a week for 3 weeks; type: organism-based; conditions: in vivo, 504 h
# In short: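 Male BALB/c nude mice (5–6 weeks) received 5×10^6 Capan-1 cells s.c. in the right armpit. At a mean tumour volume of about 150 mm³, mice were randomised by tumour volume and body weight, 6 per group. Dosing was i.p. in 5% DMSO/20% PEG400/10% Cremophor EL/65% saline, once daily five times per week for 3 weeks. Body weight was measured 2–3 times weekly.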
# [13] = biological target: T1, Protein cereblon/Poly [ADP-ribose] polymerase 1; assay: Protac activity at CRBN/PARP1 in human MDA-MB-436 cells assessed as induction of PARP1 degradation at 30 nM incubated for 24 hrs in presence of 0.1 to 1 uM PARP1 inhibitor olaparib by Western blot analysis
# Target sequence in this assay (P09874 2-1014 limits assumed): as the sequence (P09874 2-1014 limits assumed) above
# Target sequence in this assay (Q96SW2 whole entry partner): as the sequence (Q96SW2 whole entry) above
# [14] = Half-life in ICR mouse at 25 mg/kg, ip by LC-tandem mass spectrometry analysis; type: ADME, organism-based; conditions: in vivo; in short: as §3
# [15] = Plasma concentration in ICR mouse at 25 mg/kg, ip at 4 hrs postinjection by LC-tandem mass spectrometry analysis; type: ADME, organism-based; in short: as §3
# [16] = biological target: T1, Protein cereblon/Poly [ADP-ribose] polymerase 1; assay: Protac activity at CRBN/PARP1 in human MDA-MB-436 cells assessed as induction of PARP1 degradation incubated for 24 hrs by Western blot analysis; type: cell-based; in short: as §2
# Target sequence in this assay (P09874 whole entry): as the sequence (P09874 whole entry) above
# Target sequence in this assay (Q96SW2 whole entry): as the sequence (Q96SW2 whole entry) above
# [17] = biological target: T1, Protein cereblon/Poly [ADP-ribose] polymerase 1; assay: Protac activity at CRBN/PARP1 in human SW-620 cells assessed as induction of PARP1 degradation at 30 nM measured after 2 hrs by Western blot analysis
compound,measurement,setting,value
O=C(CCCCCCCCCCC(=O)N1CCN(C(=O)c2cc(Cc3n[nH]c(=O)c4ccccc34)ccc2F)CC1)NCCNc1cccc2c1C(=O)N(C1CCC(=O)NC1=O)C2=O (configuration not stated),Activity,SW-620,Active
same,DC50,[1],1.08 nM
same,DC50,[2],0.384 nM
same,Activity,CAPAN-1,Active
same,Activity,[3],> 99%
same,DC50,[4],0.228 nM
same,Activity,HCC1937,Active
same,DC50,[5],6.72 nM
same,Activity,[6],Active
same,Activity,[7],inactive
same,Cmax,[8],1840 ng/mL
same,DC50,[9],0.509 nM
same,Activity,[10],inactive
same,Activity,L02,Non-Toxic
same,Activity,MDA-MB-231,Active
same,Activity,[11],Active
same,Activity,[12],Non-Toxic
same,Activity,[13],inactive
same,half-life,[14],3.08 h
same,concentration at 4 h,[15],182 nM
same,DC50,[16],1.26 nM
same,Activity,[17],Active
